From ChEMBL document CHEMBL4513216, “Probing the Open Global Health Chemical Diversity Library for Multistage-Active Starting Points for Next-Generation Antimalarials” (ACS Infect Dis, 2020) come the findings set out here.

The nature of the series: Toxicity liver stage against HepG2, at 10uM. Format: cell-based. On the set-up: test concentration 10 uM, cell line HepG2-A16-CD81EGFP. To be noted: human, HepG2-A16-CD81EGFP cells; read-out: INHIBITION
Put shortly: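 Uninfected HepG2-A16-CD81EGFP cells, 3 × 10^3 per well, 1536-well, plated on prespotted compound at 10 μM final, parasite-free screening media added to match infected plates; puromycin 10 μM positive, DMSO 0.5% negative; run in parallel with 48 h PbLuc assay at 37 °C, 5% CO2; viability by CellTiter-Glo luminescence, normalized to controls.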
With `COCCNC(=O)C1CN(Cc2csc(C)n2)Cc2ccnn2C1` (configuration not stated), the cytotoxicity at 10 µM is -74.2%. With `CC(C)Oc1ccccc1C1CC(=O)Nc2c1cnn2C` (configuration not stated) the figure was 2.09%; with `CCCC1(C(=O)O)CCCN(C(=O)c2cc(Cl)ccc2F)C1` (configuration not stated), 0.515%; with `COc1ccc(C(=O)N(C)Cc2cc(C)on2)c(OC)c1`, -11.3%. Regarding `CC(C)=CCCC1(C)CCC(=O)N(CCc2nc(N)cc(O)n2)C1` (configuration not stated), the cytotoxicity at 10 µM amounted to 0.361%. Consider `CN(CC1CN(CCn2cc(C#N)cn2)CCO1)c1cccnn1` (configuration not stated), for which the cytotoxicity at 10 µM came to 1.85%. With `Cc1nn(CC(=O)N2CCN(c3ccncc3)CC2)c(C)c1Cl` the figure was -17.8%. With `Cc1nc(CNCC2CCCN2c2cccnn2)oc1C` (configuration not stated) the figure was -3.31%. With `CC(Cn1cccn1)NC(=O)CCc1ccc(S(N)(=O)=O)cc1` (configuration not stated), the cytotoxicity at 10 µM is -2.02%. With `Cc1cccc(CN2CCCC(O)(CNCCN3CCCCC3)C2=O)c1` (configuration not stated) the figure was 1.02%; with `CCS(=O)(=O)N[C@@H]1CN(Cc2cc(C)on2)C[C@@H]2CCCO[C@@H]21`, -6.01%. For `Cc1cc(-c2ccc(=O)n(C3CCN(S(=O)(=O)N(C)C)CC3)n2)c(C)o1` the value was 6.54%. Consider `COCCOCC(=O)NCCCOC1CCCc2ccccc21` (configuration not stated), for which the cytotoxicity at 10 µM was 4.15%. With `O=C(NCCCO)c1nnsc1-c1ccc(Cl)cc1` the figure was 4.62%. With `O=S(=O)(c1ccc(Cl)cc1)N1CCc2nc(C3CCNCC3)ncc2C1` the figure was -17.3%; with `CCCN(CCC)c1ncc(S(=O)(=O)c2ccc(OC)cc2)c(N)n1`, 7.79%. With `NC(=O)NC(=O)CCn1ccc(-c2ccccc2)n1` the figure was 5.2%. For `CC(C)Cn1nc2ccc(S(=O)(=O)N3CCC(C)CC3)cn2c1=O`, the cytotoxicity at 10 µM was 1.67%. For `COCC1Cn2nnc(-c3cnn(C)c3)c2CN1Cc1ccco1` (configuration not stated) the value was -9.44%. For `Cc1cccc(NC(=O)[C@@H]2CCCN2CC(=O)Nc2ccccc2)n1` the value was 2.45%. With `CCN(CC(=O)N(C)C)C(=O)c1nc(C)n(-c2ccccc2Cl)n1` the figure was 7.3%; with `Cc1cccnc1NCCNC(=O)C1CCN(C(=O)N(C)C)CC1`, 1.99%; with `CCN1CCN(C[C@@H]2CN(Cc3cnc(C(C)C)nc3)C[C@@H]2CO)CC1`, -6.79%. Turning to `Cc1ccc(C)c2c(O)cc(CNCCNC(=O)C(C)C)nc12`, the cytotoxicity at 10 µM was -8.14%. With `CCS(=O)(=O)CCN1CCN(C(C)c2cccnc2)CC1` (configuration not stated) the figure was 8.65%; with `COc1ccc(CN2C[C@H]3CC[C@@H](C2)N(Cc2snnc2C)C3)cc1`, -21.7%; with `CCc1ccc(CN(Cc2ccccc2)CC(C)CO)nc1` (configuration not stated), 9.11%.

As to `Cc1nccn1CCN(C)c1cc(C(C)C)nc2ccnn12`, the cytotoxicity at 10 µM was -3.88%.

For `CCc1ncc2c(n1)CN(CC(=O)Nc1nncs1)CC2`, the cytotoxicity at 10 µM stood at 1.74%. As to `NC(=O)NC(CC(=O)NCCc1ccc(F)cc1)c1ccccc1` (configuration not stated), the cytotoxicity at 10 µM was -2.39%. As to `N#Cc1cccnc1NCCNC(=O)N1CCCC(N2CCCC2)C1` (configuration not stated), the cytotoxicity at 10 µM stood at 7.61%. With `Cc1cc(C(=O)NCc2cccs2)c2c(C3CCCN3)noc2n1` (configuration not stated) the figure was 6.36%; with `Cc1noc(C)c1CS(=O)(=O)CC(=O)N1CCc2sccc2C1`, -17%; with `CCOCCN1CCN(Cc2coc(-c3cccc(F)c3)n2)CC1`, -2.87%. Consider `O=S(=O)(NCCN1CC=CC1)c1cncc(Cl)c1`, for which the cytotoxicity at 10 µM is -2.42%.

`CNS(=O)(=O)Cc1ccc(CNC(=O)c2ccc(C)[nH]c2=O)cc1`: the cytotoxicity at 10 µM was -3.3%. For `COCC(Nc1ncnc2sc(C(=O)O)c(C)c12)c1ccnn1C` (configuration not stated) the value was -18.7%; for `Cc1nn(C)c(C)c1CN(C)C1CCN(c2ncnc3[nH]cnc23)CC1`, -76.7%.

Consider `CCn1ccnc1CN1CCN(C(C)C(=O)N2CCCC2)CC1` (configuration not stated), for which the cytotoxicity at 10 µM was -3.97%. Take `O=C(NC1CC(=O)N(Cc2cccc(F)c2)C1)c1ccncc1` (configuration not stated): the cytotoxicity at 10 µM is -7.41%. For `CC(=O)Nc1ccc(CNC2CCCSC2)cc1` (configuration not stated) the value was -10.5%; for `CC(O)CN(C)S(=O)(=O)c1ccc(C#N)cc1F` (configuration not stated), -6.67%; for `CCC(=O)N1CCC(Cc2cnc(Nc3cnccn3)cn2)CC1`, -2.19%. For the molecule `COC(=O)c1cc(CN2CCC(c3noc(C)n3)CC2)c(C)s1`, the cytotoxicity at 10 µM is -7.12%. With `O=c1cccnn1CC1CN(Cc2ccsc2)Cc2nccn2C1` (configuration not stated) the figure was 1.31%; with `CN(C)C(=O)c1ccc2c(c1)N(C)C(CC(=O)NCc1ncc[nH]1)CO2` (configuration not stated), -5.93%. For `N#Cc1cccc(OCCN2CCCC2C(=O)NC2CC2)c1` (configuration not stated) the value was -3.78%; for `O=C(c1ccc2ccccc2n1)N1CCC2(CCN2c2ncccn2)C1` (configuration not stated), -114%; for `CCS(=O)(=O)NCCNc1c(C#N)cnc2c(C)cc(F)cc12`, -0.453%. With `Cc1ccc(F)cc1C(=O)OCC1CCCN1C(N)=O` (configuration not stated) the figure was 5.01%. Take `O=C(c1ccn(-c2ccccc2)n1)N1CCCC(n2cccn2)C1` (configuration not stated): the cytotoxicity at 10 µM is -10.8%. With `O=c1c2sccc2nc2n1CCN(Cc1ccccc1C(F)(F)F)CC2` the figure was -9.31%; with `COc1cccc(NC(=O)NC(C)c2ccc3c(c2)CC(=O)N3)c1` (configuration not stated), -3.49%. For `CN(CC(=O)NCCC#N)C(c1ccccc1)c1ccc(F)cc1` (configuration not stated) the value was -4.34%. For `Cc1cc(N2CCC(c3ncc[nH]3)CC2)cc(C)n1` the value was -1.95%; for `CCn1cc(C(=O)NCc2csc(C3CC3)n2)c(C)n1`, 27.4%. Turning to `Cc1cc(S(C)(=O)=O)c(C)c(S(=O)(=O)N2CCCC(C)C2)c1` (configuration not stated), the cytotoxicity at 10 µM was 22.6%.

For the molecule `CC(C)(CNc1c(C#N)cnc2ccc(Cl)cc12)C(N)=O`, the cytotoxicity at 10 µM was 9.19%. For `CCC(=O)N1CCC(NC2CCCC2)C1` (configuration not stated) the value was -4.26%; for `CC(C)c1cc(C(=O)O)nc2[nH]c(=O)[nH]c(=O)c12`, -3.25%. With `O=C(CCc1ccsc1)N1CCCCC1Cn1cccn1` (configuration not stated) the figure was -5.78%. With `Cc1oc(C)c(C(=O)Nc2ccccn2)c1C` the figure was -9.78%. Consider `CN(Cc1cccnc1)C1CC2(CCN(C(=O)c3ccnnc3)CC2)C1`, for which the cytotoxicity at 10 µM amounted to 5.41%. With `COc1ccc2c(c1)OCC(CNC(=O)c1cnc(NC(C)C)nc1)C2` (configuration not stated) the figure was -5.07%. With `O=c1oc(-c2cccs2)nn1CC(O)c1ccccc1` (configuration not stated) the figure was 21.3%; with `NC(=O)C1(c2cnccn2)CCCN1Cc1ccncc1` (configuration not stated), -0.446%; with `CCCNC(=O)CCNC1CSCCc2ccccc21` (configuration not stated), -0.421%. With `CCc1nnc(CN2CCCC(Cn3nc(C)nc3C)C2)o1` (configuration not stated) the figure was 6.81%; with `CCn1nc(C)c2nc(C(C)C)nc(NCC(C)O)c21` (configuration not stated), 8.02%. Turning to `O=C(O)c1ccc2c(c1)C1(CCCCC1)CN2C(=O)c1cccs1`, the cytotoxicity at 10 µM came out at 3.01%. Consider `CC(C)NC(=O)N1CCc2ncnc(-c3ccncc3)c2CC1`, for which the cytotoxicity at 10 µM is -0.736%. With `O=C(CCOc1ccccc1)N1CCCC(c2ncc[nH]2)C1` (configuration not stated) the figure was -2.68%.
